The values below come from PubChem BioAssay.

Each structure is given as a SMILES string. Calls of active or inactive are those of the source.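 Rule for the calls, unless noted: active = viability at or under a set limit in both replicates, limit being median viability minus 3 SD (cut at about 48% in these data, passing the limit was not always enough); inconclusive = at or under the limit in just one replicate; inactive = at or above the limit in both replicates.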

The term viability denotes a read-out of living cells in per cent, often relative to untreated cells. In general, inhibition refers to the relative decrease from the control value, in per cent.

A short description of assay [1]: Her2 expression decrease, cell viability multiplex – SKBR3 breast tumor cells, AlphaScreen, ATP viability, primary screen (AID 461;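 active = Her2 level under about 52% in both replicate screens, with viability over 70% of control, limit read from the data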;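 for Her2 level: lower value means less Her2 protein in the cells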;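 for viability: percent of carrier control wells set as 100% viability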). Particulars: SKBR3 Her2 protein level, 18-24 h, measured here: SKBR3 viability, ATP luminescence, at 10 µM. (In Alpha technology, singlet oxygen from a donor bead excites a nearby acceptor bead.)
The target in assay [2] is Receptor tyrosine-protein kinase erbB-2 (Homo sapiens) (UniProt P04626). The assay is described as above. The following applies: 18-24 h, at 10 µM, stronger effect = lower value.
Assay [3] in a line: reduced viability of SK-BR-3 breast cancer cells – cell-based, 24 h, human, pilot screen (AID 572;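 active = viability at or below 10% of carrier control in both of two separate runs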;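 note: compound exposure lasted between 18 and 24 h rather than exactly 24 h; 100% = carrier-treated control wells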). Particulars: SK-BR-3 viability, CellTiter-Glo luminescence, at 10 µM, stronger effect = lower value.
Assay [4] can be described thus: HUVEC growth inhibition – cell-based, human, primary screen (AID 575;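 active = viability at or below 30% in both replicate assays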;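 note: 100% = median of untreated cell wells with 0.1% DMSO on each plate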). Particulars: HUVEC proliferation, CellTiter-Glo luminescence, 72 h; at 10 µM; stronger effect = lower value. An outline of the steps:
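Assay system: primary human umbilical vein endothelial cells / Buffer or medium: endothelial basal medium with 2% FBS plus growth supplements / Compound dosing: one dose, 10 µM final, 0.1% DMSO / Timing: 72 h treatment at 37 °C / Signal: CTG luminescence / Benchmarks: 32 DMSO-only cell-control wells (high), 32 MePR drug-control wells (low) per plate / Plate: collagen-coated 384-well format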
(ATP-based viability assays read luminescence as a measure of living cells.)

A short description of assay [5]: H69AR cell proliferation blockers – human, duplicate replicates, primary screen (AID 580).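 Note: 100% = mean luminescence of untreated wells and 0% = no signal.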 The following applies: H69AR lung tumor cells viability, ATP luminescence, 72 h; at 10 µM; stronger effect = lower value.
A short description of assay [6]: MRP1 drug-resistance reversers in H69AR cells – cell-based, doxorubicin co-treatment, pilot screen (AID 601;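 active = viability loss from added drug above about 55%, and viability with drug at most 40%, in both replicates, limit read from the data, passing the limit was not always enough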). Particulars: CellTiter-Glo, 72 h, at 10 µM; for differential viability (reversal): stronger effect = higher value.
A short description of assay [7]: yeast transport mutant growth inhibition pilot in 384-well plates, post-Golgi transport modulator project (AID 636; in the data active = inhibition above about 31%). Particulars: absorbance 615 nm, about 18 h, stronger effect = higher value.
The nature of assay [8]: growth suppression of yeast trafficking mutant, preliminary HTS, modulators of trafficking downstream of Golgi apparatus project, 1536-format plate, OD 615 nm (AID 637; in the data active = inhibition above about 30%). Particulars: yeast transport mutant growth, absorbance 615 nm, 18 h; stronger effect = higher value.
The mark [9] stands for this setting: H69AR cells + 2 uM doxorubicin, measured here: viability with 2 uM doxorubicin, stronger effect = lower value.
[10] abbreviates: H69AR cells, compound alone cytotoxicity.

Sequence of Receptor tyrosine-protein kinase erbB-2 (Homo sapiens) (P04626 whole entry, looked up): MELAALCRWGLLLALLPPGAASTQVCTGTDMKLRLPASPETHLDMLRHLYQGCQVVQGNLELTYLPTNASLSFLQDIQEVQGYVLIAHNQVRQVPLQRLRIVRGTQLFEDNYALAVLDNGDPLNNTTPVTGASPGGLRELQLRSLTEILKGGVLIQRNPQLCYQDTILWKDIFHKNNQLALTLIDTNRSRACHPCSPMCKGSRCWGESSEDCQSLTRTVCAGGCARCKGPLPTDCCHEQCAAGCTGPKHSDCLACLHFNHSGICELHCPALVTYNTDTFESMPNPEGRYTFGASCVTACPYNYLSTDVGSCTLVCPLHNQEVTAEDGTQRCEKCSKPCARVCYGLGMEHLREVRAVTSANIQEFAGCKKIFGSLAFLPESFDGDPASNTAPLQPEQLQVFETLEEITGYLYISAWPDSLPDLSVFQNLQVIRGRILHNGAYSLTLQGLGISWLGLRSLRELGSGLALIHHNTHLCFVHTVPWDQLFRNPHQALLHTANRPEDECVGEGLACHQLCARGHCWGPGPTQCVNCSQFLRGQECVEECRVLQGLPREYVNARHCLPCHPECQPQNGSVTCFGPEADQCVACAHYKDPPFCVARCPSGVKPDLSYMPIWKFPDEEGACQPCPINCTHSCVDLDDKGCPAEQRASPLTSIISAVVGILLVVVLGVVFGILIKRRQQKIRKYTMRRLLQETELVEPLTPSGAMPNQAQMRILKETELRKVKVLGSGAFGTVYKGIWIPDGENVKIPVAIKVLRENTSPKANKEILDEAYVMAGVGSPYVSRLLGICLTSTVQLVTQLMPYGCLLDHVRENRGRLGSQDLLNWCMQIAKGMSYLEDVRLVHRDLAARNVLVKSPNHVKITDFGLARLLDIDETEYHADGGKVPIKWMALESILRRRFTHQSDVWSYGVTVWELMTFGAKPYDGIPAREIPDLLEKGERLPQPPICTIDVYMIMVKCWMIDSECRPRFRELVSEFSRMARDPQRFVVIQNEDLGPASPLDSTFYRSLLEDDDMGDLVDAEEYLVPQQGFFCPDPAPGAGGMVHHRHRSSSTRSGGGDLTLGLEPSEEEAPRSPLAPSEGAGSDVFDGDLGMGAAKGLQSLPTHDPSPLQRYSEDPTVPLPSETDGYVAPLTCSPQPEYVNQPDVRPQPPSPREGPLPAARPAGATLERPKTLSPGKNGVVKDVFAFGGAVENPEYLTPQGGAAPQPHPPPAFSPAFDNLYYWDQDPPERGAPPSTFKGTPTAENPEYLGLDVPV

On to `CCOc1ccccc1NC(=O)CN(c1ccc(C)cc1)S(=O)(=O)c1c(C)noc1C`, for which the viability was 133% in assay [1]; 133% (inactive) in assay [3]; 68.3% (inactive) in assay [4]; 81% (inactive) in assay [5]; 90.1% in assay [6] (setting [9]); 81% in assay [6] (setting [10]). Besides, the Her2 level in assay [2] is 87% (inactive). Besides, in assay [6] (H69AR cells + 2 uM doxorubicin), the differential viability (reversal) is -9.07% (inactive). Besides, the inhibition in assay [7] was -4.46% (inactive); in assay [8], 5.56% (inactive).
In the case of `CC1CC(C)CN(CCCNC(=O)COc2cc(=O)n(C)c3ccccc23)C1` (stereo not given), the viability is 90% in assay [1]; 90% (inactive) in assay [3]; 85.3% (inactive) in assay [4]; 90.7% (inactive) in assay [5]; 74.2% in assay [6] (setting [9]); 90.7% in assay [6] (setting [10]). For the same molecule, the Her2 level in assay [2] was 88% (inactive). Besides, the differential viability (reversal) in assay [6] (H69AR cells + 2 uM doxorubicin) was 16.5% (inactive). Also, the values for the inhibition in assay [7] and in assay [8] were -3.73% (inactive) and -4.59% (inactive), respectively.
Consider `O=C(NC1CCCC1)C1CC1c1ccccc1` (stereo not given), for which the viability in assay [1] is 100%; in assay [3], 100% (inactive); in assay [4], 93.9% (inactive); in assay [5], 98.3% (inactive); in assay [6] (setting [9]), 101%; in assay [6] (setting [10]) it was 98.3%. In addition, the Her2 level in assay [2] is 102% (inactive). Besides, the differential viability (reversal) in assay [6] (H69AR cells + 2 uM doxorubicin) is -2.33% (inactive). Moreover, the inhibition is -6.13% (inactive) in assay [7] and 1.15% (inactive) in assay [8].
With `O=C(CSc1n[nH]c(-c2cccs2)n1)N1CCN(S(=O)(=O)c2ccccc2)CC1`, the viability in assay [1] is 80.5%; in assay [3] it was 80.5% (inactive); in assay [4], 97.4% (inactive); in assay [5] it was 102% (inactive); in assay [6] (setting [9]), 106%; in assay [6] (setting [10]) it was 102%. The Her2 level in assay [2] is 78.5% (inactive). For the same molecule, the differential viability (reversal) in assay [6] (H69AR cells + 2 uM doxorubicin) was -3.67% (inactive). Moreover, the figures for the inhibition in assay [7] and in assay [8] were 0.91% (inactive) and 9.84% (inactive), respectively.
For `COc1ccc(NC(=O)c2cc(C(C)C)on2)c(OC)c1`, the viability in assay [1] is 93.5%; in assay [3] it was 93.5% (inactive); in assay [4], 79.5% (inactive); in assay [5] it was 88% (inactive); in assay [6] (setting [9]) it was 90.6%; in assay [6] (setting [10]), 88%. In addition, the Her2 level in assay [2] is 85.5% (inactive). The differential viability (reversal) in assay [6] (H69AR cells + 2 uM doxorubicin) is -2.67% (inactive). Also, the figures for the inhibition in assay [7] and in assay [8] were 0.51% (inactive) and -2% (inactive), respectively.
On to `CC(=O)C1=C(O)C(=O)N(Cc2ccco2)C1c1ccc2c(c1)OCO2` (stereo not given), for which the viability in assay [1] is 108%; in assay [3], 108% (inactive); in assay [4], 119% (inactive); in assay [5], 112% (inactive); in assay [6] (setting [9]), 105%; in assay [6] (setting [10]) it was 112%. In assay [2], the Her2 level was 84.5% (inactive). The differential viability (reversal) in assay [6] (H69AR cells + 2 uM doxorubicin) is 7.12% (inactive). Also, the inhibition in assay [7] is -5.07% (inactive); in assay [8], 0.48% (inactive).
As to `O=C(CSc1nnnn1-c1ccccc1)c1cc2ccccc2oc1=O`, the viability in assay [1] is 95.5%; in assay [3], 95.5% (inactive); in assay [4], 86.5% (inactive); in assay [5] it was 74.2% (inactive); in assay [6] (setting [9]) it was 78.3%; in assay [6] (setting [10]), 74.2%. Also, in assay [2], the Her2 level is 102% (inactive). For the same molecule, the differential viability (reversal) in assay [6] (H69AR cells + 2 uM doxorubicin) was -4.18% (inactive). Also, the inhibition in assay [7] is -6.62% (inactive); in assay [8], -6.83% (inactive).
Consider `CCOc1ccc(S(=O)(=O)N2CCN(C(=O)c3cccn3C)CC2)cc1`, for which the viability in assay [1] was 101%; in assay [3] it was 101% (inactive); in assay [4], 101% (inactive); in assay [5] it was 97.3% (inactive); in assay [6] (setting [9]) it was 87.5%; in assay [6] (setting [10]) it was 97.3%. Moreover, the Her2 level in assay [2] is 78.5% (inactive). Also, the differential viability (reversal) in assay [6] (H69AR cells + 2 uM doxorubicin) is 9.79% (inactive). In addition, the values for the inhibition in assay [7] and in assay [8] were -9.04% (inactive) and -2.86% (inactive), respectively.
Take `CCN(CC)CCCN(Cc1cc2cc(OC)ccc2[nH]c1=O)C(=O)Nc1ccccc1`: the viability in assay [1] is 90%; in assay [3], 90% (inactive); in assay [4], 65.8% (inactive); in assay [5], 77.7% (inactive); in assay [6] (setting [9]), 74.3%; in assay [6] (setting [10]) it was 77.7%. The Her2 level in assay [2] is 73% (inactive). Also, the differential viability (reversal) in assay [6] (H69AR cells + 2 uM doxorubicin) is 3.46% (inactive). In addition, the values for the inhibition in assay [7] and in assay [8] were -5.73% (inactive) and -1.97% (inactive), respectively.
For the molecule `COc1ccc(N2CCN(CCCNC(=O)CC3Oc4ccc(C)cc4NC3=O)CC2)cc1` (stereo not given), the viability is 87.5% in assay [1]; 87.5% (inactive) in assay [3]; 88.9% (inactive) in assay [4]; 89.6% (inactive) in assay [5]; 88.7% in assay [6] (setting [9]); 89.6% in assay [6] (setting [10]). Besides, the Her2 level in assay [2] is 99% (inactive). Moreover, the differential viability (reversal) in assay [6] (H69AR cells + 2 uM doxorubicin) is 0.915% (inactive). Also, the inhibition in assay [7] is -2.27% (inactive); in assay [8] it was -2.62% (inactive).
As for `COc1cccc(N2CCN(C(=O)C3C4C=CC5(CN(Cc6ccccc6Cl)C(=O)C35)O4)CC2)c1` (stereo not given), the viability in assay [1] is 83.5%; in assay [3], 83.5% (inactive); in assay [4] it was 78.6% (inactive); in assay [5] it was 100% (inactive); in assay [6] (setting [9]), 91.3%; in assay [6] (setting [10]), 100%. Also, the Her2 level in assay [2] is 97% (inactive). In addition, the differential viability (reversal) in assay [6] (H69AR cells + 2 uM doxorubicin) was 9.13% (inactive). For the same molecule, the inhibition is -3.42% (inactive) in assay [7] and -6.17% (inactive) in assay [8].
In the case of `COCCn1nnnc1CN(Cc1cccnc1)Cc1cc2cc(OC)ccc2[nH]c1=O`, the viability in assay [1] is 91%; in assay [3], 91% (inactive); in assay [4] it was 98.6% (inactive); in assay [5], 88.3% (inactive); in assay [6] (setting [9]), 79.5%; in assay [6] (setting [10]), 88.3%. Further, the Her2 level in assay [2] was 75% (inactive). Also, the differential viability (reversal) in assay [6] (H69AR cells + 2 uM doxorubicin) is 8.82% (inactive). Further, the inhibition in assay [7] was -7.07% (inactive); in assay [8], 4.26% (inactive).
On to `COc1ccc(NCc2nnc(SCC(=O)Nc3cc(C)cc(C)c3)o2)cc1`, for which the viability is 112% in assay [1]; 112% (inactive) in assay [3]; 70% (inactive) in assay [4]; 81.9% (inactive) in assay [5]; 85.6% in assay [6] (setting [9]); 81.9% in assay [6] (setting [10]). The Her2 level in assay [2] was 90.5% (inactive). The differential viability (reversal) in assay [6] (H69AR cells + 2 uM doxorubicin) is -3.66% (inactive). Besides, the inhibition is -6.53% (inactive) in assay [7] and -1.64% (inactive) in assay [8].
For `CCn1c(SCC(=O)N2CCOCC2)nc2c(c1=O)SC(C)C2` (stereo not given), the viability is 95% in assay [1]; 95% (inactive) in assay [3]; 97.3% (inactive) in assay [4]; 88% (inactive) in assay [5]; 81.7% in assay [6] (setting [9]); 88% in assay [6] (setting [10]). In addition, the Her2 level in assay [2] was 112% (inactive). Also, the differential viability (reversal) in assay [6] (H69AR cells + 2 uM doxorubicin) is 6.23% (inactive). Also, the inhibition was -7.53% (inactive) in assay [7] and -4.92% (inactive) in assay [8].
